The test system of one series is Pseudomonas aeruginosa. Put plainly: Antimicrobial activity against Pseudomonas aeruginosa ATCC 27853 by CLSI method. The series is classed as functional, organism-based. The essentials: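 Antibacterial testing used CLSI/NCCLS broth dilution for aerobically growing bacteria, with 20 as the highest test concentration.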
Series [1] can be described thus: Selectivity index, ratio of IC50 for african green monkey Vero cells to IC50 for chloroquine-sensitive Plasmodium falciparum D6. The series is classed as toxicity, cell-based. The conditions noted are these: Vero cells versus Plasmodium falciparum D6, read-out: Ratio IC50.
A further series concerns Escherichia coli. Put plainly: Antimicrobial activity against Escherichia coli ATCC 35218 by CLSI method. The series is classed as functional, organism-based.
A further series concerns Vero. Put plainly: Cytotoxicity against african green monkey Vero cells upto 23.8 […] by neutral dye assay. The series is classed as cell-based, Chlorocebus sabaeus. The essentials:
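Vero monkey kidney cells were exposed to compound up to a highest concentration of 23.8, with viability read by neutral red uptake.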

Series [2] relates to Plasmodium falciparum. Put plainly: Antimalarial activity against chloroquine-sensitive Plasmodium falciparum D6 assessed as plasmodial LDH activity. The series is classed as functional, organism-based.
The next series relates to Leishmania donovani. Put plainly: Antileishmanial activity against Leishmania donovani promastigote by Alamar Blue assay. The series is classed as functional, organism-based. On the technique in general: Resazurin is reduced to fluorescent resorufin, in cell work by metabolically active cells.
The test system of series [3] is Staphylococcus aureus. Put plainly: Antimicrobial activity against methicillin-resistant Staphylococcus aureus ATCC 43300 by CLSI method. The format is functional, organism-based.
In series [4] the test system is Mycobacterium intracellulare. Put plainly: Antimicrobial activity against Mycobacterium intracellulare ATCC 23068 by Franzblau method. The format is functional, organism-based.
For series [5], the system named is Staphylococcus aureus. Put plainly: Antimicrobial activity against Staphylococcus aureus ATCC 29213 by CLSI method. The format is functional, organism-based.
Series [6] is described as follows: Inhibition of beta-hematin formation. The format is functional.
Series [7] in a line: Selectivity index, ratio of IC50 for african green monkey Vero cells to IC50 for chloroquine-resistant Plasmodium falciparum W2. The series is classed as toxicity, cell-based. The conditions noted are these: Vero cells versus Plasmodium falciparum W2, read-out: Ratio IC50.
For series [8], the system named is Plasmodium falciparum. Put plainly: Antimalarial activity against chloroquine-resistant Plasmodium falciparum W2 assessed as plasmodial LDH activity. The series is classed as functional, organism-based.
Series [9] relates to Candida albicans. Put plainly: Antifungal activity against Candida albicans at 20 ug/ml. The series is classed as functional, organism-based. The method in brief:
(§1)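 Broth dilution antifungal testing followed the NCCLS reference method for yeasts, with 20 as the highest test concentration. MIC was the lowest concentration with no detectable growth. MFC was the lowest concentration killing the organism.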

Another series deals with Aspergillus fumigatus. Put plainly: Antifungal activity against Aspergillus fumigatus. The format is functional, organism-based. The essentials:
(§2)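 Yeasts and A. fumigatus were tested by broth microdilution following the NCCLS antifungal standards. The highest test concentration was 20.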

The test system of another series is Cryptococcus neoformans. Put plainly: Antifungal activity against Cryptococcus neoformans. The format is functional, organism-based. The essentials: as §2
Series [10] relates to Candida albicans. Put plainly: Fungicidal activity against Candida albicans at 20 ug/ml. The format is functional, organism-based. The method in brief: as §1
Where [11] appears, read: Plasmodium falciparum, D6, read-out: IC50.
Where [12] appears, read: Leishmania donovani, read-out: IC50.
Where [13] appears, read: Plasmodium falciparum, W2, read-out: IC50.

SMILES strings stand for the structures. Values after ≈ are worked out from the molar mass of the structure shown. Active and inactive are the calls of the source. Bounds are passed on as bounds.

For `COc1cc(NC(C)CCCNC(=O)C[C@@H](NC(=O)[C@H](N)CCCNC(=N)N)C(=O)O)c2ncccc2c1` (some centres undefined), the result (in the series on Pseudomonas aeruginosa; in the series with Escherichia coli; with Staphylococcus aureus [3]; in series [4]; in the series on Staphylococcus aureus [5]) was inactive. The selectivity ratio is more than 7.4 in [1] and more than 5.6 in series [7]. In addition, the IC50 (usually the concentration needed to halve the response being measured) in the series with Vero is “Non-toxic”; with Plasmodium falciparum [2] (setting [11]), 3.2 µg/mL (≈ 6.03 µM); in the series with Leishmania donovani (setting [12]), 20.1 µg/mL (≈ 37.9 µM); in series [6], 210 µM; in the series on Plasmodium falciparum [8] (setting [13]), 4.2 µg/mL (≈ 7.92 µM). In addition, the IC90 (commonly the concentration at which the effect reaches the 90% level) with Leishmania donovani (Leishmania donovani) was found to be 33 µg/mL (≈ 62.2 µM).
In the case of `COc1cc(NC(C)CCCNC(=O)[C@@H](CCCN)NC(=O)[C@H](N)CCCN)c2ncccc2c1` (some centres undefined), the outcome (with Candida albicans [9]; in the series on Pseudomonas aeruginosa; in the series with Escherichia coli; in the series with Staphylococcus aureus [3]; in the series with Aspergillus fumigatus; in series [4]) was inactive. For the same compound, the outcome with Staphylococcus aureus [5] and with Candida albicans [10] was inactive. For the same compound, the IC50 entry with Vero is “Non-toxic”; in the series with Plasmodium falciparum [2], “Not Active”; with Leishmania donovani (setting [12]), 40 µg/mL (≈ 82 µM); in series [6], 420 µM; in the series with Cryptococcus neoformans it was 3.5 µg/mL (≈ 7.18 µM); with Plasmodium falciparum [8] (setting [13]), 4.76 µg/mL (≈ 9.76 µM). The IC90 result in the series with Leishmania donovani was “inactive”. Besides, the selectivity ratio in [7] is more than 5. Besides, the MFC (commonly the smallest concentration meeting the test's criterion for killing the fungus) in the series with Cryptococcus neoformans worked out at 5 µg/mL (≈ 10.3 µM). Moreover, it took 5 µg/mL (≈ 10.3 µM) to inhibit growth against Cryptococcus neoformans (MIC).
On to `COc1cc(NC(C)CCCNC(=O)[C@H](CCCNC(=N)N)NC(=O)[C@@H](N)CCCNC(=N)N)c2ncccc2c1` (some centres undefined), for which the outcome (in the series with Candida albicans [9]; in the series with Pseudomonas aeruginosa; with Escherichia coli; in the series with Staphylococcus aureus [3]; in the series on Aspergillus fumigatus; in series [4]) was inactive. The outcome with Staphylococcus aureus [5] and with Candida albicans [10] was inactive. Also, the IC50 entry is “Non-toxic” in the series with Vero; “Not Active” in the series with Plasmodium falciparum [2]; “Not Active” in the series with Leishmania donovani; 81 µM in series [6]; 4.5 µg/mL (≈ 7.87 µM) in the series on Cryptococcus neoformans; 4.76 µg/mL (≈ 8.33 µM) in the series with Plasmodium falciparum [8] (setting [13]). For the same compound, the IC90 result in the series with Leishmania donovani was “inactive”. In series [7], the selectivity ratio is more than 5. The compound also yielded an MFC in the series on Cryptococcus neoformans of 10 µg/mL (≈ 17.5 µM). In the series on Cryptococcus neoformans, the minimal inhibitory concentration (MIC) (usually the smallest concentration in the dilution series that meets the test's criterion for growth inhibition) turned out to be 10 µg/mL (≈ 17.5 µM).
For the compound `COc1cc(NC(C)CCCNC(=O)CC[C@H](NC(=O)[C@@H](N)CCCCN)C(=O)O)c2nc(C(C)(C)C)ccc2c1` (some centres undefined), the result (in the series with Candida albicans [9]; in the series with Pseudomonas aeruginosa; in the series with Escherichia coli; in the series with Staphylococcus aureus [3]; in the series with Aspergillus fumigatus; in series [4]) was inactive. Further, the result with Staphylococcus aureus [5] and in the series on Candida albicans [10] was inactive. For the same compound, the IC50 result in the series on Vero was “Non-toxic”; in the series with Plasmodium falciparum [2], “Not Active”; with Leishmania donovani it was “Not Active”; in [6], more than 1000 µM; in the series on Cryptococcus neoformans it was 15 µg/mL (≈ 26.2 µM); with Plasmodium falciparum [8], “Not Active”. In addition, the IC90 entry in the series on Leishmania donovani was “inactive”. Besides, in the series with Cryptococcus neoformans, the MFC was 20 µg/mL (≈ 34.9 µM). This compound returned a minimum inhibitory concentration (MIC) against Cryptococcus neoformans of 20 µg/mL (≈ 34.9 µM).
On to `COc1cc(NC(C)CCCNC(=O)CC[C@H](NC(=O)[C@@H](N)CCCN)C(=O)O)c2nc(C(C)(C)C)ccc2c1` (some centres undefined), for which the result (in the series with Candida albicans [9]; with Pseudomonas aeruginosa; in the series with Escherichia coli; in the series on Staphylococcus aureus [3]; with Aspergillus fumigatus; in series [4]) was inactive. Moreover, the result with Staphylococcus aureus [5] and in the series with Candida albicans [10] was inactive. For the same compound, the IC50 result was “Non-toxic” in the series on Vero; “Not Active” in the series on Plasmodium falciparum [2]; “Not Active” with Leishmania donovani; more than 1000 µM in series [6]; 15 µg/mL (≈ 26.8 µM) in the series with Cryptococcus neoformans; “Not Active” in the series with Plasmodium falciparum [8]. Moreover, the IC90 entry with Leishmania donovani is “inactive”. In the series on Cryptococcus neoformans, this compound had a minimum fungicidal concentration (MFC) of 20 µg/mL (≈ 35.8 µM). Further, the lowest concentration to inhibit growth with Cryptococcus neoformans (MIC) was 20 µg/mL (≈ 35.8 µM).
In the case of `COc1cc(NC(C)CCCNC(=O)C[C@H](NC(=O)[C@@H](N)CCCNC(=N)N)C(=O)O)c2ncccc2c1` (some centres undefined), the result (in the series on Pseudomonas aeruginosa; in the series on Escherichia coli; in the series with Staphylococcus aureus [3]; in [4]; with Staphylococcus aureus [5]) was inactive. Moreover, the figures for the selectivity ratio in series [1] and in series [7] were more than 7.9 and more than 8.2, respectively. The IC50 result in the series on Vero is “Non-toxic”; in the series with Plasmodium falciparum [2] (setting [11]) it was 3 µg/mL (≈ 5.65 µM); in the series with Leishmania donovani, “Not Active”; in [6] it was 120 µM; in the series on Plasmodium falciparum [8] (setting [13]), 2.9 µg/mL (≈ 5.47 µM). Besides, in the series on Leishmania donovani, the IC90 entry is “inactive”.
For the compound `COc1cc(NC(C)CCCNC(=O)NCCC[C@@H](N)C(=O)O)c2nc(C(C)(C)C)ccc2c1` (some centres undefined), the result (with Pseudomonas aeruginosa; with Escherichia coli; with Staphylococcus aureus [3]; in [4]; in the series with Staphylococcus aureus [5]) was inactive. The figures for the selectivity ratio in series [1] and in series [7] were more than 5.5 and 5, respectively. The IC50 result with Vero is “Non-toxic”; in the series on Plasmodium falciparum [2] (setting [11]), 4.2 µg/mL (≈ 8.87 µM); with Leishmania donovani, “Not Active”; in series [6], 250 µM; with Plasmodium falciparum [8] (setting [13]) it was 4.76 µg/mL (≈ 10.1 µM). In the series with Leishmania donovani, the IC90 result is “inactive”.
With `COc1cc(NC(C)CCCNC(=O)[C@@H](CCCNC(=N)N)NC(=O)[C@H](N)CCCNC(=N)N)c2ncccc2c1` (some centres undefined), the outcome (with Candida albicans [9]; in the series on Pseudomonas aeruginosa; in the series on Escherichia coli; in the series on Staphylococcus aureus [3]; in the series with Aspergillus fumigatus; in series [4]) was inactive. The outcome in the series with Staphylococcus aureus [5] and in the series with Candida albicans [10] was inactive. The figures for the selectivity ratio in series [1] and in series [7] were more than 18.3 and more than 14, respectively. The IC50 entry in the series on Vero was “Non-toxic”; in the series on Plasmodium falciparum [2] (setting [11]), 1.3 µg/mL (≈ 2.27 µM); in the series with Leishmania donovani (setting [12]), 17 µg/mL (≈ 29.7 µM); in [6], 32 µM; in the series with Cryptococcus neoformans, 7 µg/mL (≈ 12.2 µM); with Plasmodium falciparum [8] (setting [13]), 1.7 µg/mL (≈ 2.97 µM). The IC90 with Leishmania donovani (Leishmania donovani) amounted to 36 µg/mL (≈ 63 µM). The compound also yielded an MFC in the series on Cryptococcus neoformans of 10 µg/mL (≈ 17.5 µM). Further, in the series on Cryptococcus neoformans, inhibition of growth (MIC) required 10 µg/mL (≈ 17.5 µM).
As for `COc1cc(NC(C)CCCNC(=O)CC[C@H](NC(=O)[C@@H](N)CCCNC(=N)N)C(=O)O)c2ncccc2c1` (some centres undefined), the outcome (with Pseudomonas aeruginosa; in the series with Escherichia coli; in the series with Staphylococcus aureus [3]; in series [4]; in the series on Staphylococcus aureus [5]) was inactive. In addition, the selectivity ratio in [1] and in [7] was more than 13.2 in each case. Moreover, the IC50 entry with Vero is “Non-toxic”; in the series with Plasmodium falciparum [2] (setting [11]), 1.8 µg/mL (≈ 3.3 µM); in the series on Leishmania donovani it was “Not Active”; in the series with Plasmodium falciparum [8] (setting [13]), 1.8 µg/mL (≈ 3.3 µM). In the series on Leishmania donovani, the IC90 entry was “inactive”.
For the compound `COc1cc(NC(C)CCCNC(=O)C[C@@H](NC(=O)[C@H](N)CCCCN)C(=O)O)c2ncccc2c1` (some centres undefined), the outcome (with Candida albicans [9]; with Pseudomonas aeruginosa; in the series with Escherichia coli; with Staphylococcus aureus [3]; in the series with Aspergillus fumigatus; in series [4]) was inactive. Moreover, the outcome with Staphylococcus aureus [5] and with Candida albicans [10] was inactive. Further, the selectivity ratio in series [1] was more than 9.9; in [7], more than 7.4. The IC50 entry in the series on Vero was “Non-toxic”; with Plasmodium falciparum [2] (setting [11]), 2.4 µg/mL (≈ 4.78 µM); in the series with Leishmania donovani, “Not Active”; in series [6], 160 µM; in the series on Cryptococcus neoformans, 4.5 µg/mL (≈ 8.95 µM); with Plasmodium falciparum [8] (setting [13]) it was 3.2 µg/mL (≈ 6.37 µM). In the series with Leishmania donovani, the IC90 result is “inactive”. This compound showed an MFC in the series on Cryptococcus neoformans of 10 µg/mL (≈ 19.9 µM). The compound further displayed an MIC in the series with Cryptococcus neoformans of 10 µg/mL (≈ 19.9 µM).
